From PubChem BioAssay
DTT redox prof: compounds producing H2O2 with reducing agent – biochemical, NIH compound library profiling, artefact control for MLSCN library redox annotation, primary screen | DTT-dependent redox cycling H2O2, phenol red/HRP absorbance; 100% = 100 µM peroxide control, 0% = buffer | activation, % at 10 µM | actives 0.03% (n = 200,000);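 active = activation of at least 50% relative to the plate's high and low controls in the primary single-dose screen; inactive = activation below 50%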;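 note: compound incubated with DTT at 0.8 mM final as the reducing agent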
ROMK mod: ROMK potassium channel modulators, primary screen, cell-based, thallium flux, MLSMR library | B-score at 10 µM | Tet-inducible ROMK, thallium flux fluorescence; actives lie on both sides | ATP-sensitive inward rectifier potassium channel 1 (Homo sapiens), P48048 | actives 2% (n = 130,000);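 active = signal ratio slope over the read window, or its plate-corrected B-score, at least 3 SD from the plate mean, either direction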;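 note: B-score of the F/F0 ratio slope over 7 to 12 s after thallium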
Autophagy mod: autophagy modulators in MEF cells, primary screen, imaging, high-content, MEF GFP-LC3. MEF GFP-LC3 puncta imaging; test concentration mostly 10 µM. calls only at 10 µM (by protocol). actives 0.98% (n = 190,000). AID 463193, 2010;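 active = percentage of spot-positive cells more than 3 SD above its plate mean, without a fluorescence outlier flag or 80% toxicity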
KCC2 mod: KCC2 cotransporter modulators, thallium flux, primary screen, cell-based, HEK293 KCC2, FluoZin-2 fluorescence, MLSMR; KCC2 cells, thallium flux FluoZin-2 fluorescence; B-score of Tl+ flux slope (higher = more flux/activation; lower = inhibition) at 10 µM; actives 2.2% (n = 190,000); AID 1456, 2008;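 active = thallium flux slope and its plate-corrected score both differing from the plate sample mean at a set confidence after two filtering rounds, in either direction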;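 note: slope of fluorescence scaled to starting intensity during 10 to 20 s after thallium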
Target sequence (Q9H2X9 whole entry, looked up): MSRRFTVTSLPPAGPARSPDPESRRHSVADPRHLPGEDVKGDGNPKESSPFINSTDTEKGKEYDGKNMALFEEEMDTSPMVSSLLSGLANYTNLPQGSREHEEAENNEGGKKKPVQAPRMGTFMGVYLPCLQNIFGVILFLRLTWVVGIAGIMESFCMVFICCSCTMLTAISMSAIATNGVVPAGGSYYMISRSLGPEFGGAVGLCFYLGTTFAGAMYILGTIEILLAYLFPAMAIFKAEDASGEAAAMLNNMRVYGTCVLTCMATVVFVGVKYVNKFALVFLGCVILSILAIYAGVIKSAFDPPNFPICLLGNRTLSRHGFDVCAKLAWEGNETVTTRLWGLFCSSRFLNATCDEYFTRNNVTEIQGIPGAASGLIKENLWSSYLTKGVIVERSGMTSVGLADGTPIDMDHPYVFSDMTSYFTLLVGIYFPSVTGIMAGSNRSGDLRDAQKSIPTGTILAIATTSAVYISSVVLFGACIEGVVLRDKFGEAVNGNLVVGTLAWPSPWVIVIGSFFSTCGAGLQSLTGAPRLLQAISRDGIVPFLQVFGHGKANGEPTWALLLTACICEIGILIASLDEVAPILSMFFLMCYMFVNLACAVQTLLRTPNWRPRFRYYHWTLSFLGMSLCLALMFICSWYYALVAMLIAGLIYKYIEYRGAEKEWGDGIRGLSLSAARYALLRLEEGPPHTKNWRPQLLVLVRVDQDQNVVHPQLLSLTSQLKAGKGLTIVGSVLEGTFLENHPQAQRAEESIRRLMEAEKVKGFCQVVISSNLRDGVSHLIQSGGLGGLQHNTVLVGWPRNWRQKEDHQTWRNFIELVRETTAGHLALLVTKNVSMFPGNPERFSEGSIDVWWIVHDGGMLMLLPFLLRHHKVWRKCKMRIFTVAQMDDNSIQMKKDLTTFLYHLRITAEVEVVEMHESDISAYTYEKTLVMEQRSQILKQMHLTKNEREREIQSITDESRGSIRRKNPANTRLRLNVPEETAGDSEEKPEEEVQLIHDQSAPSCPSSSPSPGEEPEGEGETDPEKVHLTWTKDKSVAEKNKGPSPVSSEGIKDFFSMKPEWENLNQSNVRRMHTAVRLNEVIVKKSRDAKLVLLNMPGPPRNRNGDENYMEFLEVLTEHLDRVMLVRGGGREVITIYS
Dynein transport: inhibitors of GR-EGFP nuclear translocation, primary screen, dynein cargo transport inhibitor project, imaging, high-content, 3617.4 mouse cells | test concentration mostly 20 µM; stimulated with dexamethasone, 1 µM; hits give low values | z-score, hits read low | actives 0.47% (n = 220,000) | AID 1381, 2008;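 active = plate z-score of nuclear minus cytoplasmic receptor signal below a set negative limit, without overly bright fluorescence or cell loss, cut at about -3.5 in these data, passing the limit was not always enough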;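 note: z-score of nuclear minus cytoplasmic ring GR-EGFP intensity difference per well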
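Buffer or medium – tet-free medium with charcoal-stripped serum · Signal – automated 10x imaging of fixed Hoechst-stained cells · Also added – dexamethasone agonist, 1.0 µM final, for 30 min · Incubation – induction 48 h, compound 1 h, agonist 30 min · Read-out – GR-EGFP nuclear translocation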
Hits are given with their value; i = inactive; nt = not tested or not shown; + = active, no number. Rows were chosen to be rich in hits. Some 4.1% of all compounds tested hit in one or more screens of this group.

SMILES	DTT redox prof	ROMK mod	Autophagy mod	KCC2 mod	Dynein transport
Cc1ccc(CNC(=O)c2sccc2-n2cccc2)cc1	i	nt	i	6.9	i
CCNC(=S)N1CCC(C(N)=O)CC1	nt	i	nt	i	i
COC(=O)c1ccccc1NC(=O)CNc1cc(Cl)ccc1N1CCOCC1	i	nt	i	i	i
CCC(NC(=O)Nc1nccs1)(C(F)(F)F)C(F)(F)F	i	i	i	i	i
COc1cc(C2C(C#N)=C(C)NC3=C2C(=O)c2ccccc23)cc(OC)c1OC (stereo unspecified)	i	3.2	i	nt	i
CCOC(=O)c1c(NS(=O)(=O)Cc2ccccc2)sc2c1CCCC2	i	3.6	i	144	i
CC(Sc1nncs1)C(=O)NCC(=O)Nc1ccc(F)c(F)c1F (stereo unspecified)	i	i	i	i	i
CCOC(=O)C1(CCOC)CCN(Cc2ccc(C3CCCCO3)s2)CC1 (stereo unspecified)	i	i	i	nt	i
CCCCOc1ccc(/C=N/NC(=S)Nc2cc(C)ccc2C)cc1	i	i	i	i	i
N#C/C(=C\c1cc2c(cc1Br)OCO2)C(=O)NCC1CCCO1 (stereo unspecified)	nt	nt	nt	i	i
CCN(CC)C(=S)NC(=O)c1ccc(Cl)cc1Cl	i	i	i	12	i
Cc1ccccc1C(=O)NC(=S)NCCc1ccccc1	i	i	i	8.3	i
CC(=O)Oc1ccc(-c2cccc(C(=O)NCCCO)c2)cc1	i	i	i	i	i
CCCCNc1cc(Cl)nc(N)n1	nt	nt	nt	i	i
COc1ccc(CN2C3CCCC2CC(NC(=O)/C=C/c2ccccc2)C3)cc1 (stereo unspecified)	i	i	+	i	i
O=C(COC(=O)C1CCN(S(=O)(=O)c2ccccc2)CC1)NC(=O)c1ccc(OC(F)F)cc1	i	i	i	i	i
O=C(Nc1nc(=O)c2ccccc2s1)c1ccccc1	i	3	i	42	i
COc1cc2c(cc1OC)C(COc1ccccc1OC)N(C(=O)C(C)C)CC2 (stereo unspecified)	i	i	i	i	i
O=c1/c(=C\c2cc([N+](=O)[O-])cc([N+](=O)[O-])c2O)sc2nc3ccccc3n12	i	i	i	-3.3	i
CCn1c(=S)[nH]c2c(c1=O)C(C)(C)Cc1ccccc1-2	i	4	i	151	i
CCN(C(=O)COC(=O)c1ccc2[nH]c3c(c2c1)CCCC3)C1CCS(=O)(=O)C1 (stereo unspecified)	i	i	i	i	i
OCCCc1nc2ccccc2[nH]1	i	i	i	i	i
Oc1ccccc1/C=N/Nc1cccc2cccnc12	i	nt	+	i	i
O=C(NCCc1ccccc1)N1c2ccccc2Sc2ccccc21	i	1.8	i	i	i
CN(C)c1cccc2c(/C=N/O)ccc(N(C)C)c12	i	i	i	i	i
SMILES	DTT redox prof	ROMK mod	Autophagy mod	KCC2 mod	Dynein transport
CC(C)c1ccc(NC(=O)c2ccc(NS(C)(=O)=O)cc2)cc1	i	i	+	i	i
COc1ccc(C2C(Oc3ccccc3)C(=O)N2c2cc(C)ccc2C)cc1OC (stereo unspecified)	i	nt	i	i	i
Cc1sc2nc(CN3CCOCC3)[nH]c(=S)c2c1C	i	8.6	i	73	i
CC(C)CCNC(=O)CO/N=C/c1ccccc1OC(F)F	i	nt	i	i	i
O=C(CSCc1c(F)cccc1Cl)Nc1cccnc1	i	i	+	i	i
O=C1OCC2=C1C(c1ccc(F)cc1)c1cc3c(cc1N2)OCO3 (stereo unspecified)	i	2.8	i	i	i
CCCCC(=O)Nc1nnc(CCOC)s1	i	i	i	i	i
O=C(NNC(=O)c1sccc1-n1cccc1)c1cccc(Cl)c1	i	nt	i	12	i
CCN1CCN(C(=O)c2ccc(Cn3c(=O)[nH]c4cc(OC)c(OC)cc4c3=O)cc2)CC1	i	i	i	i	i
O=C(Nc1ccc(Cl)cc1)Nc1ccccc1C(=O)O	i	i	i	i	i
C1CCC(C(CC2CCCCN2)C2CCCCC2)CC1 (stereo unspecified)	i	nt	+	i	i
Cc1[nH]n(-c2ccccc2)c(=O)c1C=Nc1cnc2ccccc2c1	i	i	i	i	i
CCn1c(-c2csc3ccccc23)n[nH]c1=S	i	nt	i	i	i
O=C(Nc1ccccc1-c1ccccc1)NC1CC2CCCC(C1)N2Cc1ccc(F)cc1 (stereo unspecified)	i	i	i	i	i
Cc1nnc(NC(=O)C2CCN(S(=O)(=O)c3ccc(Cl)cc3)CC2)s1	i	i	i	i	i
O=C(C1=C(c2ccccc2)C(=O)c2ccccc2C1=O)c1ccccc1	i	i	+	i	i
CCC(C)c1ccc(NC(=S)NC(C)C2CCCO2)cc1 (stereo unspecified)	i	i	i	i	i
CCCCN(CCCNC(=O)CN1C(=O)COc2ccccc21)c1ccccc1	i	nt	+	i	i
C/C(CC(=O)Nc1cccc(Cl)c1Cl)=N\NC(=O)c1ccccc1C	i	nt	i	i	i
Cc1ccc(-n2[nH]c(C)c(C=Nc3ccc(S(=O)(=O)Nc4nccs4)cc3)c2=O)cc1	i	nt	i	i	i
Cc1[nH]nc2c1/C(=N\O)CCC2	i	i	i	i	i
COc1ccc(CCNC(=O)CN2C(=O)NC(C)(c3ccc([N+](=O)[O-])cc3)C2=O)cc1 (stereo unspecified)	i	i	i	i	i
CN1C(C(=O)NCc2ccccc2)CC2Cn3c(nc4ccccc43)C21 (stereo unspecified)	nt	nt	nt	i	i
C/C(=N/NC(=O)CCc1c(C)n[nH]c1C)c1cccc([N+](=O)[O-])c1	nt	nt	nt	i	i
CC(C)CCn1c(O)c(N=NC(=O)Cn2ccc(C(F)(F)F)n2)c2ccccc21	i	i	i	i	i
SMILES	DTT redox prof	ROMK mod	Autophagy mod	KCC2 mod	Dynein transport
Fc1cccc(C2NN=C(c3ccccc3)S2)c1 (stereo unspecified)	i	i	i	26	i
COc1ccc(OC)c(N=c2ssnc2Cl)c1	i	nt	i	i	-4.7
CCOC(=O)c1ccc(NCCOC)c([N+](=O)[O-])c1	i	i	+	nt	i
CC(=O)Nc1cccc(NC(=O)CSc2ncc(-c3ccc(Cl)cc3)n2Cc2ccco2)c1	i	-4.6	i	i	i
N#C/C(=C\N1CCN(Cc2ccc3c(c2)OCO3)CC1)c1nc2ccccc2s1	i	i	+	nt	i
CCn1c(SC/C=C/c2ccccc2)nnc1-c1cccs1	i	nt	i	nt	i
CCN(CC)S(=O)(=O)c1ccc(N2CCCCC2)c(C(=O)Nc2ccccc2N2CCOCC2)c1	i	-3.6	i	i	i
CCN(CC)CC#CCC(O)(c1ccccc1)C1CCCCC1 (stereo unspecified)	i	i	i	i	i
Cc1ccc(Nc2nnc(SCC(=O)Nc3ncc(C(F)(F)F)cc3Cl)s2)cc1	i	nt	i	i	i
COc1cc(C(C[N+](=O)[O-])c2c(C)[nH]c3ccccc23)ccc1O (stereo unspecified)	i	i	+	i	i
